This note sets out measurements from ChEMBL document CHEMBL1157760, “Design, synthesis and anticancer activities of stilbene-coumarin hybrid compounds: Identification of novel proapoptotic agents” (Bioorg Med Chem, 2010).

Experiment [1] concerns NCI-H460. Kind of experiment: Increase in CDKp21 protein expression in human H460 cells at 3 uM after 24 hrs by Western blot analysis. The class given is functional, cell-based. In a few lines: (§1)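 After 24 h drug exposure, H460 cells rinsed twice in ice-cold PBS with 0.1 mM sodium orthovanadate and lysed in hot sample buffer. Protein quantified, separated by SDS-PAGE, transferred to nitrocellulose, probed with primary antibodies and HRP secondaries, and detected by enhanced chemiluminescence. Actin served as loading control.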

Experiment [2] relates to NCI-H460. Nature of the experiment: Upregulation of cyclin B1 protein expression in human H460 cells at 3 uM after 24 hrs by Western blot analysis. The class given is functional, cell-based. Summed up: as §1
For experiment [3], the system named is NCI-H460. Nature of the experiment: Upregulation of p34CDC2 protein expression in human H460 cells at 3 uM after 24 hrs by Western blot analysis. The format is functional, cell-based. Summed up:
as §1

Another experiment concerns A-431. Kind of experiment: Antiproliferative activity against human A431 cells after 72 hrs. The note with it: A-431, 72 h. The format is functional, cell-based. In a few lines:
(§2)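 Growth inhibition: log-phase tumour cells seeded in duplicate, drug added 24 h after seeding, cells harvested 72 h after exposure and counted with a cell counter. IC50 taken as concentration giving 50% fewer cells than untreated control.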

In experiment [4] the test system is NCI-H460. Kind of experiment: Antiproliferative activity against human H460 cells after 72 hrs. The settings on record: NCI-H460, 72 h. The class given is functional, cell-based. Summed up: as §2
Experiment [5] in a line: Antiproliferative activity against human JR8 cells after 72 hrs. The class given is functional, cell-based. The settings on record: JR8, 72 h. Summed up:
as §2

Experiment [6] concerns NCI-H460. Kind of experiment: Induction of apoptosis in human H460 cells at 0.3 to 3 uM after 72 hrs by TUNEL assay. The class given is functional, cell-based. In a few lines: (§3)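 H460 cells exposed 72 h to drug. Floating plus adherent cells fixed in 4% paraformaldehyde for 60 min at room temperature, then resuspended in ice-cold PBS. Fluorescein in situ cell-death (TUNEL) kit used and cells read by flow cytometry. Result given as percent TUNEL-positive cells against untreated control.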

In experiment [7] the test system is NCI-H460. Nature of the experiment: Induction of apoptosis in human H460 cells assessed as cleavage of PARP at 1.5 uM after 24 hrs by Western blot analysis. The format is functional, cell-based. Summed up:
as §1

For experiment [8], the system named is NCI-H460. Nature of the experiment: Increase in CDKp21 protein expression in human H460 cells at 1.5 uM after 24 hrs by Western blot analysis. The class given is functional, cell-based. Summed up: as §1
For experiment [9], the system named is NCI-H460. Kind of experiment: Upregulation of cyclin B1 protein expression in human H460 cells at 1.5 uM after 24 hrs by Western blot analysis. The class given is functional, cell-based. In a few lines:
as §1

The subject of experiment [10] is NCI-H460. Nature of the experiment: Upregulation of p34CDC2 protein expression in human H460 cells at 1.5 uM after 24 hrs by Western blot analysis. The class given is functional, cell-based. Summed up: as §1
Experiment [11] concerns NCI-H460. Kind of experiment: Induction of apoptosis in human H460 cells assessed as CDKp21-p34CDC2 complex formation at 1.5 uM after 24 hrs by immunoprecipitation assay. The class given is functional, cell-based. In a few lines:
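H460 cells exposed 24 h at 1.5 µM, lysed in NET buffer (pH 7.4, 0.1% NP40, protease inhibitors) on ice then at 4 °C. Lysate cleared at 10,000g and BCA-quantified. 500 µg immunoprecipitated with anti-cdc2 antibody 2 h at 4 °C, then with protein A-sepharose overnight at 4 °C. Pellets washed, eluted and immunoblotted for p34cdc2 and p21.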

The subject of experiment [12] is NCI-H460. Nature of the experiment: Antitumor activity against human H460 cells xenograft model assessed as tumor growth inhibition at 10 to 20 mg/kg, po administered daily. The class given is functional. The settings on record: dose mg/kg 10-20.
Experiment [13] concerns NCI-H460. Nature of the experiment: Induction of apoptosis in human H460 cells at 0.5 to 1.5 uM after 72 hrs by TUNEL assay. The format is functional, cell-based. Summed up:
as §3

Experiment [14] concerns NCI-H460. Nature of the experiment: Induction of apoptosis in human H460 cells assessed as cleavage of caspase 3 at 1.5 uM after 24 hrs by Western blot analysis. The format is functional, cell-based. In a few lines:
as §1

Experiment [15] relates to NCI-H460. Kind of experiment: Cell cycle arrest in human H460 cells assessed as accumulation at G2/M phase after 24 hrs by propidium iodide staining-based flow cytometry. The format is functional. Summed up: (§4)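 H460 cells treated 24 h at 10 and 20 µM (resveratrol), 0.5 and 1.5 µM, or 0.3 and 3 µM, then analysed for cell cycle phase distribution (G1, S, G2/M).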
The subject of experiment [16] is NCI-H460. Nature of the experiment: Cell cycle arrest in human H460 cells assessed as accumulation at G2/M phase at 20 uM after 24 hrs by propidium iodide staining-based flow cytometry. The format is functional. In a few lines: as §4
Experiment [17] has as its system NCI-H460. Kind of experiment: Induction of apoptosis in human H460 cells at 10 to 20 uM after 72 hrs by TUNEL assay. The format is functional, cell-based. In a few lines: as §3

Active and inactive are the calls of the source. The calls are words filed in the database; no cut-off is given here.

In the case of `COc1ccc2c(/C=C/c3cc(C)cc(C)c3)cc(=O)oc2c1`, the result in the experiment with NCI-H460 [1], in the experiment with NCI-H460 [2], in the experiment with NCI-H460 [3] and in the experiment on NCI-H460 [6] was Active. Also, the figures for the IC50 (in the experiment with A-431; with NCI-H460 [4]; in experiment [5]) were 3.5 µM, 0.29 µM and 3.5 µM, respectively.

As to `COc1cc(/C=C/c2cc(=O)oc3cc(OC)ccc23)cc(OC)c1`, the outcome in the experiment with NCI-H460 [7], with NCI-H460 [8], in the experiment with NCI-H460 [9], with NCI-H460 [10], in the experiment with NCI-H460 [11] and in the experiment with NCI-H460 [13] was Active. The outcome in the experiment with NCI-H460 [14] was Active. Also, in the experiment on NCI-H460 [12], the “inhibition (INH)” value turned out to be 50%. The values for the IC50 (in the experiment on A-431; in the experiment with NCI-H460 [4]; in [5]) were 3.44 µM, 0.45 µM and 3.2 µM, respectively.

`COc1ccc2c(/C=C/c3ccc(OC)c(OC)c3OC)cc(=O)oc2c1` displayed an IC50 in the experiment on NCI-H460 [4] of more than 50 µM.

For `COc1ccc2c(/C=C/c3ccc(OCC=C(C)C)cc3)cc(=O)oc2c1`, in the experiment with NCI-H460 [4], the IC50 is more than 50 µM.

Consider `COc1ccc2c(/C=C/c3cc(OC)c(OC)c(OC)c3)cc(=O)oc2c1`, for which the 50% inhibitory concentration (IC50) in the experiment on NCI-H460 [4] was more than 100 µM.

Take `COc1cc(/C=C/c2cc3ccc(OC)cc3oc2=O)cc(OC)c1`: in the experiment with NCI-H460 [4], the IC50 was more than 10 µM.

In the experiment on NCI-H460 [4], `COc1cc(/C=C/c2cc(=O)oc3ccc(OC)cc23)cc(OC)c1` gave an IC50 of 11 µM.

Take `COc1cccc(/C=C/c2cc(=O)oc3cc(OC)ccc23)c1`: the midpoint of inhibition with NCI-H460 [4], the IC50, lay at 12.9 µM.

As to `Oc1ccc(/C=C/c2cc(O)cc(O)c2)cc1` [RESVERATROL], in the experiment on NCI-H460 [15], the Activity result is “Dose-dependent effect”. For the same compound, in the experiment on NCI-H460 [16], the result was Active. Also, the IC50 with NCI-H460 [4] worked out at 12.9 µM. The result with NCI-H460 [17] was inactive.

On to `COc1cc(/C=C/c2cc(=O)oc3ccccc23)cc(OC)c1`, for which the IC50 with NCI-H460 [4] was 2.6 µM.

Compound `O=c1cc(/C=C/c2cc(O)cc(O)c2)c2ccc(O)cc2o1` registered an IC50 in the experiment with NCI-H460 [4] of 27 µM.
